Reference: ChEMBL document CHEMBL1154606 (J Med Chem, 2009)
Where a SMILES comes first, the peptide text is derived from it. [ ]: non-standard residue; d: D form. NMeF = CN[C@@H](Cc1ccccc1)C(=O)O

Assays:
[1] = biological target: T1, Neuromedin-K receptor (Cavia porcellus) (UniProt P30098); settings: HEK293
T1 sequence (whole entry): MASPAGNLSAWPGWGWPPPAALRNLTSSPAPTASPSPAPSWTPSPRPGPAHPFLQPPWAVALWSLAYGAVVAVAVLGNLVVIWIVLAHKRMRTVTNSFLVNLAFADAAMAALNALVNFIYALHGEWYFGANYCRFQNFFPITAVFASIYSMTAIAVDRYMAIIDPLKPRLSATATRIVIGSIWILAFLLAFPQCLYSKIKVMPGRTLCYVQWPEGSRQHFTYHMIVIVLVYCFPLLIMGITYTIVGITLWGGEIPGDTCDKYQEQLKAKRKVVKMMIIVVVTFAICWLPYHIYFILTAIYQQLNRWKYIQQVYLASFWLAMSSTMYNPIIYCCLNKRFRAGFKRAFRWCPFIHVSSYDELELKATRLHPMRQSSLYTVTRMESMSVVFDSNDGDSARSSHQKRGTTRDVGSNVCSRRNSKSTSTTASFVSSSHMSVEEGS

[2] = tested on: Neurokinin 3 receptor (Cavia porcellus); assay: Equilibrium binding affinity to guinea pig NK3 receptor A1142.58T mutant expressed in HEK293 cells
[3] = biological target: T1, Neuromedin-K receptor (Cavia porcellus); settings: HEK293; remark: listed apart in the source
[4] = biological target: T2, Neuromedin-K receptor (Homo sapiens) (UniProt P29371); settings: HEK293
T2 sequence (whole entry): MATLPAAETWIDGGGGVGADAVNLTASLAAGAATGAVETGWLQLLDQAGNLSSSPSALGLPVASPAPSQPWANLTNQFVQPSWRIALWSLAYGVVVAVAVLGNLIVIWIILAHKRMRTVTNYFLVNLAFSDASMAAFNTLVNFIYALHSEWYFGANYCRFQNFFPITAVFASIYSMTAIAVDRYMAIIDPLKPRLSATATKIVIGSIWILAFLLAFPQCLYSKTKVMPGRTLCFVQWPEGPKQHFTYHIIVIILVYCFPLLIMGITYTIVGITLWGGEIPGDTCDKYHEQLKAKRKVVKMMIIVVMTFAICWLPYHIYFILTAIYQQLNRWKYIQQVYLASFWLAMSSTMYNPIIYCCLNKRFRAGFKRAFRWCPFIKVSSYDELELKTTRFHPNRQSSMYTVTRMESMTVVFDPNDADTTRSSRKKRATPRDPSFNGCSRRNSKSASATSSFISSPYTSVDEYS

[5] = biological target: T2, Neuromedin-K receptor (Homo sapiens); settings: HEK293; remark: listed apart in the source
Neuromedin-K receptor [6] = biological target: T3, Neuromedin-K receptor (Cavia porcellus, UniProt P30098); assay: Displacement of [3H]osanetant from guinea pig recombinant NK3 receptor expressed in HEK293 cells; format: cell-based
T3 sequence (P30098 whole entry): T1 sequence (whole entry)
How it was run: (§1)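 Membranes from transiently transfected HEK293 cells (5 μg protein/well) in 50 mM Tris-HCl, 4 mM MnCl2, 1 μM phosphoramidon, 0.1% BSA, pH 7.4. Nonspecific binding defined with 10 μM competitor. Filtered on GF/C. Ki by Cheng-Prusoff; three experiments in duplicate.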

Neuromedin-K receptor [7] = biological target: T4, Neuromedin-K receptor (Cavia porcellus, UniProt P30098); assay: Displacement of [3H]osanetant from guinea pig recombinant NK3 receptor A1142.58T expressed in HEK293 cells; format: cell-based
How it was run: as §1

Substance-K receptor [8] = biological target: T5, Substance-K receptor (Homo sapiens, UniProt P21452); assay: Displacement of [3H]SR48968 from human recombinant NK2 receptor expressed in HEK293 cells; format: cell-based
T5 sequence (P21452 whole entry): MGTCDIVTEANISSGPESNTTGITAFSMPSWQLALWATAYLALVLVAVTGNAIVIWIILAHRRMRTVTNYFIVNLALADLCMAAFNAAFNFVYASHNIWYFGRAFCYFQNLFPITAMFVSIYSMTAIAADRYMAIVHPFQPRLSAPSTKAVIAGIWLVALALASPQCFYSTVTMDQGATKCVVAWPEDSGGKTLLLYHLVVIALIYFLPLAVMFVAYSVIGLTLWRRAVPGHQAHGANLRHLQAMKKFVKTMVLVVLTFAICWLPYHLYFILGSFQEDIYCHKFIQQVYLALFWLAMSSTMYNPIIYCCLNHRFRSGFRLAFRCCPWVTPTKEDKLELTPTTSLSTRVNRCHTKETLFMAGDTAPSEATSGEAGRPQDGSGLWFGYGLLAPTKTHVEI
How it was run: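 hNK2 membranes from transient HEK293 (2.5 μg protein/well) in 50 mM Tris-HCl, 3 mM MnCl2, 4 μg/mL chymostatin, 0.04% BSA, pH 7.4. Incubated with 0.32 nM [³H]SR 48968 plus 10 inhibitor concentrations (0.0003–10 μM) for 75 min at RT. Ki by Cheng-Prusoff; three experiments in duplicate.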

Neuromedin-K receptor [9] = biological target: T6, Neuromedin-K receptor (Homo sapiens, UniProt P29371); assay: Antagonist activity at wild type human NK3 receptor expressed in HEK293 cells assessed as inhibition of [MePhe7]NKB-induced accumulation of [3H]inositol phosphate; format: functional, cell-based; settings: read-out: pA2 (converted)
T6 sequence (P29371 whole entry): T2 sequence (whole entry)
How it was run: (§2)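 HEK293 cells transiently transfected with NK3 receptor, labeled with myo-[³H]-inositol and assayed 48 h post-transfection in HBSS/HEPES pH 7.4 with 8 mM LiCl. Fixed antagonist concentrations were preincubated 20 min at 37 °C, then [MePhe⁷]NKB (0.1 nM–10 μM) was added for 45 min at 37 °C. [³H]IP was captured on yttrium silicate beads. Agonist EC50 shifts gave dose ratios for Schild regression. Six curves from three transfections.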

Neuromedin-K receptor [10] = biological target: T4, Neuromedin-K receptor; assay: Antagonist activity at […] guinea pig NK3 receptor A1142.58T mutant expressed in HEK293 cells assessed as inhibition of [MePhe7]NKB-induced accumulation of [3H]inositol phosphate; format: functional, cell-based
How it was run: as §2

Substance-P receptor = Substance-P receptor (Homo sapiens, UniProt P25103); assay: Displacement of [3H]substance P from human recombinant NK1 receptor expressed in HEK293 cells; format: cell-based
Substance-P receptor, sequence (P25103 whole entry): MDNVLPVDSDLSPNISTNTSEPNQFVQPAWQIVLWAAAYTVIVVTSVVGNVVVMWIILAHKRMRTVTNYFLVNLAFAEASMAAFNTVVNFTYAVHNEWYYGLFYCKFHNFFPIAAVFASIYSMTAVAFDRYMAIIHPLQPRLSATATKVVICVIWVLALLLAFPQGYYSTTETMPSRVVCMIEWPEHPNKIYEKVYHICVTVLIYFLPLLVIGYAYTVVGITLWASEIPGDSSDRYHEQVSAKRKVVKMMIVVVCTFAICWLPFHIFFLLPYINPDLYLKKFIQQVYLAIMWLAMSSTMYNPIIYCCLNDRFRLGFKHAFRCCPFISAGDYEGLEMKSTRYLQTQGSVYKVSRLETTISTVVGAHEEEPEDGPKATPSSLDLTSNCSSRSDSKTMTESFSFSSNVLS
How it was run: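 hNK1 membranes from transient HEK293 (2.5 μg protein/well) in 50 mM HEPES, 3 mM MnCl2, 2 μM phosphoramidon, 16.8 μM leupeptin, 0.04% BSA, pH 7.4. Incubated with 0.6 nM [³H]substance P plus 10 inhibitor concentrations (0.0003–10 μM) for 75 min at RT. Nonspecific binding defined with 10 μM CP-96,345. Ki by Cheng-Prusoff; three experiments in duplicate.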

Neuromedin-K receptor [11] = biological target: T6, Neuromedin-K receptor; assay: Displacement of [3H]osanetant from human recombinant NK3 receptor expressed in HEK293 cells; format: cell-based
How it was run: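 Membranes from transiently transfected HEK293 cells (5 μg protein/well) in 50 mM Tris-HCl, 4 mM MnCl2, 1 μM phosphoramidon, 0.1% BSA, pH 7.4. […] Nonspecific binding defined with 10 μM competitor. Filtered on GF/C. Ki by Cheng-Prusoff; three experiments in duplicate.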

Substance-K receptor [12] = biological target: T5, Substance-K receptor; assay: Binding affinity to human NK2 receptor
Neuromedin-K receptor [13] = biological target: T6, Neuromedin-K receptor; assay: Binding affinity to human NK3 receptor
Neuromedin-K receptor [14] = biological target: T3, Neuromedin-K receptor; assay: Agonist activity at guinea pig NK3 receptor expressed in cells assessed as accumulation of [3H]inositol phosphate; format: functional, cell-based
How it was run: (§3)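 At 48 h, preincubated 10 min at RT in HBSS/20 mM HEPES pH 7.4 with 8 mM LiCl, then stimulated with [MePhe⁷]NKB (0.1 nM–10 μM) for 45 min at 37 °C. Inositol phosphates were extracted with formic acid, captured on yttrium silicate beads and counted. EC50 and Hill slope were derived.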

Neuromedin-K receptor [15] = biological target: T6, Neuromedin-K receptor; assay: Agonist activity at human NK3 receptor expressed in cells assessed as accumulation of [3H]inositol phosphate; format: functional, cell-based
How it was run: as §3

Neuromedin-K receptor [16] = biological target: T3, Neuromedin-K receptor; assay: Antagonist activity at wild type guinea pig NK3 receptor expressed in HEK293 cells assessed as inhibition of [MePhe7]NKB-induced accumulation of [3H]inositol phosphate; format: functional, cell-based; settings: read-out: pA2 (converted)
How it was run: as §2

T1/2 [1] [min]	T1/2 [3] [min]	T1/2 [4] [min]	T1/2 [5] [min]	Ki (Neuromedin-K receptor [6]) [nM]	Ki (Neuromedin-K receptor [7]) [nM]	Ki (Substance-K receptor [8]) [nM]	Kb (Neuromedin-K receptor [9]) [nM]	pA2 (Neuromedin-K receptor [10])	Ki (Substance-P receptor) [nM]	Ki (Neuromedin-K receptor [11]) [nM]	Ki (Substance-K receptor [12]) [nM]	Ki (Neuromedin-K receptor [13]) [nM]	EC50 (Neuromedin-K receptor [14]) [nM]	EC50 (Neuromedin-K receptor [15]) [nM]	Kb (Neuromedin-K receptor [16]) [nM]	SMILES	Kd [2] [nM]
31.5	10.2	10.1	4.01	–	–	–	–	–	–	–	–	–	–	–	–	CC(=O)N(C)C1(c2ccccc2)CCN(CCC[C@]2(c3ccc(Cl)c(Cl)c3)CCCN(C(=O)c3ccccc3)C2)CC1 [OSANETANT]	0.08
–	–	–	–	3.5	2.7	515	7.76	7.83	152	3.1	–	–	–	–	–	CC(=O)N(C)C1CCN(CCC(C)(C(=O)N(C)Cc2ccc(F)c(C(F)(F)F)c2)c2ccc(Cl)c(Cl)c2)CC1 (stereo unspecified)	–
–	–	–	–	–	–	–	–	–	–	–	1600	0.3	0.6	0.6	–	CSCC[C@H](NC(=O)[C@H](CC(C)C)NC(=O)CNC(=O)[C@H](Cc1ccccc1)N(C)C(=O)[C@H](Cc1ccccc1)NC(=O)[C@H](Cc1ccccc1)NC(=O)[C@H](CC(=O)O)NC(=O)[C@H](Cc1cnc[nH]1)NC(=O)[C@H](CCSC)NC(=O)[C@@H](N)CC(=O)O)C(N)=O (H-DMHDFF[NMeF]GLM-NH2)	–
–	–	–	–	1.6	1.8	109	8.91	7.96	182	0.8	–	–	–	–	–	CN(Cc1ccc(F)c(C(F)(F)F)c1)C(=O)C(C)(CCN1CCC(N2CCCC2=O)CC1)c1ccc(Cl)c(Cl)c1 (stereo unspecified)	–
–	–	–	–	8	11.9	953	18.2	7.53	70.9	10.4	–	–	–	–	24	CC(=O)N(C)C1CCN(CCC(C)(C(=O)N(C)Cc2ccccc2Cl)c2ccc(Cl)c(Cl)c2)CC1 (stereo unspecified)	–
